Source: publication PMC9488007 (Environmental Science and Ecotechnology, 2020)
In brackets after ≈: the same amount, converted by molar mass. Several values for one entry are separate records, joined by “and”; a condition that tells them apart may be missing. Equal entries are not always repeated. Where two headings read alike, the source gives them in different places.

Assays:
[1] = water, ref Wu et al.^3; cited from earlier work
[2] = test system: human breast adenocarcinoma cells, MCF-7; assay: cells; type: cell-based; conditions: for Cytotoxicity (proliferation reduction), MCF-7: high concentration (2 mg L^−1)
Desorption isotherms = type: physicochemical
[3] = test system: grass carp hepatocyte cell line, L8824; assay: cells; type: cell-based; conditions: for Cytotoxicity (proliferation reduction), L8824: high concentration (2 mg L^−1)
[4] = Desorption kinetics of bisphenols from bisphenol-attached PVC microplastics; type: physicochemical
Summary of the method: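 Bisphenol-loaded PVC from the adsorption step was placed in water or simulated intestinal fluid (NaCl 0.12 M, Na2CO3 0.02 M, sodium taurocholate 15.5 mM) in sealed 1 L glass bottles. Bottles were agitated rotationally at 200 rpm in an oil bath. Bisphenol was measured in filtered supernatant at intervals from 0 to 75 h. Run in triplicate.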

[5] = Physicochemical properties of the five bisphenols; conditions: calculated from log Kow and pKa
[6] = Adsorption of bisphenols onto PVC microplastics; type: physicochemical; conditions: 1.5 g PVC microplastics in 1 L, 48 h, room temperature
Summary of the method: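 Each bisphenol was dissolved in ethanol, then diluted in a 1 L glass bottle to initial concentrations of 0 to 1.0 mg L-1. PVC microplastics were added, and bottles were shaken at 200 rpm until adsorption equilibrium. Supernatants were filtered through a glass microfiber filter before bisphenol quantification. Run in triplicate.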

[7] = type: physicochemical; conditions: high concentration (2 mg L^−1)
[8] = calculated for concentration desorbed in warm-I
[9] = calculated for concentration desorbed in water
[10] = Homo sapiens, MCF7, 72 h, read-out: IC50 to MCF-7, 72 h exposure, 311 K, MTT
[11] = read-out: IC50 to MCF-7, 72 h exposure, 311 K, MTT
[12] = Hepatocyte, 72 h, read-out: IC50 to L8824, 72 h exposure, 291 K, MTT
[13] = read-out: IC50 to L8824, 72 h exposure, 291 K, MTT

Row | SMILES | kFa, Freundlich constant for adsorption [1] [mg^−1/n·L^−1/n·g^−1] | n, surface heterogeneity constant (adsorption) [1] | kFd, Freundlich constant for desorption (Desorption isotherms; warm-I (Table 2)) [mg^−1/n·L^−1/n·g^−1] | n, surface heterogeneity constant (desorption) (Desorption isotherms; warm-I (Table 2)) | kFd, Freundlich constant for desorption (Desorption isotherms; water (Table 2)) [mg^−1/n·L^−1/n·g^−1] | Fslow, slow fraction ([4]; cold-I, pH 7.5, 291 K) | krap, rapid desorption rate constant ([4]; cold-I, pH 7.5, 291 K) | kslow, slow desorption rate constant ([4]; cold-I, pH 7.5, 291 K) | kvs, very slow desorption rate constant ([4]; cold-I, pH 7.5, 291 K) | Fslow, slow fraction ([4]; warm-I, pH 6.5, 311 K) | Fvs, very slow fraction ([4]; warm-I, pH 6.5, 311 K) | krap, rapid desorption rate constant ([4]; warm-I, pH 6.5, 311 K) | kslow, slow desorption rate constant ([4]; warm-I, pH 6.5, 311 K) | kvs, very slow desorption rate constant ([4]; warm-I, pH 6.5, 311 K) | Fslow, slow fraction ([4]; water, pH 7.0, 291 K) | Fvs, very slow fraction ([4]; water, pH 7.0, 291 K) | krap, rapid desorption rate constant ([4]; water, pH 7.0, 291 K) | kslow, slow desorption rate constant ([4]; water, pH 7.0, 291 K) | kvs, very slow desorption rate constant ([4]; water, pH 7.0, 291 K) | amount of bisphenol adsorbed on the PVC [6] [mg/g] | also measured
1 | CC(C)(c1ccc(O)cc1)c1ccc(O)cc1 [BPA, bisphenol A] | 0.801 | 1.21 | 0.398 | 1.218 | 1.033 | 0.395±0.003 | 0.809±0.302 10^-2 h^-1 | 10.90±0.407 10^-4 h^-1 | 9.442±0.716 10^-5 h^-1 | 0.303±0.046 | 0.019±0.003 | 2.163±0.456 10^-2 h^-1 | 11.40±0.898 10^-4 h^-1 | 9.069±0.647 10^-5 h^-1 | 0.284±0.004 | 0.076±0.004 | 0.746±0.206 10^-2 h^-1 | 5.979±0.555 10^-4 h^-1 | 6.997±0.788 10^-5 h^-1 | 0.19 | IC50 ([2]; Homo sapiens, MCF7, 72 h, read-out: IC50 to MCF-7): 36.9 µM and 8.42 µg/mL; Cytotoxicity (proliferation reduction), MCF-7 [2, 8]: 21.75%; Cytotoxicity (proliferation reduction), MCF-7 [2, 9]: 12.36%; HI, hysteresis index (Desorption isotherms; warm-I): <0; HI, hysteresis index (Desorption isotherms; water): 0.289; n, surface heterogeneity constant (desorption) (Desorption isotherms; water (Table 2)): 1.512; IC50 ([3]; Hepatocyte, 72 h, read-out: IC50 to L8824): 16.2 µM and 3.7 µg/mL; Cytotoxicity (proliferation reduction), L8824 [3, 8]: 29.75%; Cytotoxicity (proliferation reduction), L8824 [3, 9]: 20.08%; Fvs, very slow fraction ([4]; cold-I, pH 7.5, 291 K): 0.043±0.005; log Dow [5]: 3.32
2 | Oc1ccc(C(c2ccc(O)cc2)(C(F)(F)F)C(F)(F)F)cc1 [BPAF, bisphenol AF] | 1.458 | 1.14 | 0.465 | 1.154 | 1.933 | 0.409±0.002 | 1.007±0.318 10^-2 h^-1 | 9.957±0.755 10^-4 h^-1 | <0.01 10^-5 h^-1 | 0.315±0.007 | <0.001 | 2.609±0.521 10^-2 h^-1 | 13.80±2.684 10^-4 h^-1 | <0.01 10^-5 h^-1 | 0.272±0.010 | 0.068±0.002 | 0.794±0.230 10^-2 h^-1 | 5.983±0.498 10^-4 h^-1 | 6.314±0.606 10^-5 h^-1 | 0.24 | IC50 [2, 10]: 2.65 ± 1.34 mg/L; Cytotoxicity (proliferation reduction), MCF-7 [2, 8]: 36.87%; Cytotoxicity (proliferation reduction), MCF-7 [2, 9]: 24.19%; IC50 [2, 11]: 7.87 ± 3.98 µM; HI, hysteresis index (Desorption isotherms; warm-I): <0; HI, hysteresis index (Desorption isotherms; water): 0.326; n, surface heterogeneity constant (desorption) (Desorption isotherms; water (Table 2)): 1.155; IC50 [3, 12]: 1.15 ± 0.18 mg/L; Cytotoxicity (proliferation reduction), L8824 [3, 8]: 46.31%; Cytotoxicity (proliferation reduction), L8824 [3, 9]: 32.70%; Fvs, very slow fraction ([4]; cold-I, pH 7.5, 291 K): 0.003±0.001
3 | CCC(C)(c1ccc(O)cc1)c1ccc(O)cc1 [BPB, bisphenol B] | 1.182 | 1.16 | 0.428 | 1.179 | 1.542 | 0.456±0.005 | 0.864±0.209 10^-2 h^-1 | 10.80±0.737 10^-4 h^-1 | 7.718±0.488 10^-5 h^-1 | 0.308±0.003 | 0.010±0.001 | 2.479±0.452 10^-2 h^-1 | 18.90±2.818 10^-4 h^-1 | <0.01 10^-5 h^-1 | 0.293±0.006 | 0.046±0.002 | 0.777±0.285 10^-2 h^-1 | 6.751±0.274 10^-4 h^-1 | 6.992±0.534 10^-5 h^-1 | 0.23 | IC50 [2, 10]: 21.6 µM and 5.25 µg/mL; Cytotoxicity (proliferation reduction), MCF-7 [2, 8]: 29.53%; Cytotoxicity (proliferation reduction), MCF-7 [2, 9]: 18.79%; HI, hysteresis index (Desorption isotherms; warm-I): <0; HI, hysteresis index (Desorption isotherms; water): 0.304; n, surface heterogeneity constant (desorption) (Desorption isotherms; water (Table 2)): 1.237; IC50 [3, 12]: 2.34 ± 0.23 mg/L; Cytotoxicity (proliferation reduction), L8824 [3, 8]: 36.95%; Cytotoxicity (proliferation reduction), L8824 [3, 9]: 26.25%; IC50 [3, 13]: 9.67 ± 0.92 µM; Fvs, very slow fraction ([4]; cold-I, pH 7.5, 291 K): 0.059±0.001
4 | Oc1ccc(Cc2ccc(O)cc2)cc1 [BPF, bisphenol F] | 0.575 | 1.13 | 0.388 | 1.186 | 0.720 | 0.335±0.002 | 0.662±0.241 10^-2 h^-1 | 6.906±0.579 10^-4 h^-1 | 2.367±0.112 10^-5 h^-1 | 0.308±0.003 | 0.005±0.001 | 1.744±0.373 10^-2 h^-1 | 9.877±1.415 10^-4 h^-1 | 5.778±0.325 10^-5 h^-1 | 0.371±0.004 | 0.051±0.002 | 0.619±0.179 10^-2 h^-1 | 6.659±0.441 10^-4 h^-1 | <0.01 10^-5 h^-1 | 0.16 | IC50 to MCF-7 ([2]; 72 h exposure, 311 K, MTT): 6.39 ± 0.34 mg/L (≈ 31.9 µM); Cytotoxicity (proliferation reduction), MCF-7 [2, 8]: 26.54%; Cytotoxicity (proliferation reduction), MCF-7 [2, 9]: 20.83%; IC50 [2, 11]: 31.9 ± 1.69 µM; HI, hysteresis index (Desorption isotherms; warm-I): <0; HI, hysteresis index (Desorption isotherms; water): 0.252; n, surface heterogeneity constant (desorption) (Desorption isotherms; water (Table 2)): 1.594; IC50 to L8824 ([3]; 72 h exposure, 291 K, MTT): 2.26 ± 0.43 mg/L (≈ 11.3 µM); Cytotoxicity (proliferation reduction), L8824 [3, 8]: 33.24%; Cytotoxicity (proliferation reduction), L8824 [3, 9]: 27.15%; IC50 [3, 13]: 11.3 ± 2.12 µM; log Dow [5]: 2.80; desorbed concentration, Warm-I [7]: 0.59 mg/L
5 | O=S(=O)(c1ccc(O)cc1)c1ccc(O)cc1 [BPS, bisphenol S] | 0.503 | 1.15 | 0.341 | 1.207 | 0.602 | 0.383±0.001 | 0.587±0.228 10^-2 h^-1 | 7.612±0.336 10^-4 h^-1 | 12.03±0.685 10^-5 h^-1 | 0.325±0.005 | <0.001 | 1.497±0.391 10^-2 h^-1 | 10.00±1.191 10^-4 h^-1 | 11.338±0.322 10^-5 h^-1 | 0.410±0.007 | 0.028±0.002 | 0.580±0.174 10^-2 h^-1 | 6.789±0.198 10^-4 h^-1 | <0.01 10^-5 h^-1 | 0.15 | IC50 to MCF-7 ([2]; 72 h exposure, 311 K, MTT): 14.50 ± 1.95 mg/L (≈ 57.9 µM); IC50 [2, 11]: 57.9 ± 7.76 µM; IC50 to L8824 ([3]; 72 h exposure, 291 K, MTT): 8.98 ± 1.51 mg/L (≈ 35.9 µM); IC50 [3, 13]: 35.9 ± 6.01 µM; Fvs, very slow fraction ([4]; cold-I, pH 7.5, 291 K): 0.085±0.002
